{"source": "paper PMC3488162", "about": "(The Journal of investigative dermatology, 2012)", "key": {"Sap": {"tested_on": "Sap", "conditions": "ref Korting et al., 1999; cited from earlier work"}, "[1]": {"tested_on": "P. aeruginosa clinical isolate", "assay": "Broth microdilution, P. aeruginosa clinical isolate", "assay_type": "cell-based", "conditions": "data not shown"}, "C. albicans SC5314": {"tested_on": "C. albicans SC5314", "assay": "Electron microscopy of C. albicans", "assay_type": "cell-based, Candida albicans", "conditions": "125 μg/ml, 24 h, 37 °C", "in_short": "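About 10^6 SC5314 cells/ml held with 125 μg/ml test compound for 24 h at 37 °C, beside an untreated control. Pellets fixed in 2.5% glutaraldehyde/2% formaldehyde (0.05 M phosphate, pH 7.3), post-fixed in 1% OsO4 and embedded in glycid ether. Sections of 20–30 nm stained with uranyl acetate and viewed by transmission EM.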"}, "[2]": {"tested_on": "GM-CSF secretion of epithelial cells", "assay": "GM-CSF secretion by epithelial cells", "assay_type": "cell-based, human", "conditions": "uninfected epithelial cells; 5 μg/ml; 12 h; n = 6", "in_short": "(§1)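 Epithelial cells infected or not with C. albicans SC5314, with or without 5 μg/ml test compound, for 12 h. Cytokine in culture supernatants measured by DuoSet sandwich ELISA. Data are means±SD of duplicate assays from three experiments; 2-tailed paired t test, n = 6.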"}, "C. albicans [3]": {"tested_on": "C. albicans", "assay": "Annexin V-FITC / propidium iodide staining, apoptotic and necrotic marker", "assay_type": "cell-based, Candida albicans"}, "[4]": {"tested_on": "IL-8 secretion of epithelial cells", "assay": "IL-8 secretion by epithelial cells", "assay_type": "cell-based, human", "conditions": "5 μg/ml, 12 h, n = 6", "in_short": "as §1"}, "C. albicans cells": {"tested_on": "C. albicans cells", "assay_type": "cell-based, Candida albicans", "conditions": "external (5 μg/ml) and endogenous peptide; oral RHE, 12 h; immunofluorescence", "in_short": "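Oral RHE infected with 2×10^6 C. albicans SC5314 in TSB/10 mM sodium phosphate, pH 7.2, with or without 5 μg/ml peptide, for 12 h. Tissue cryofixed; 5-μm sections fixed in PLP, blocked with donkey serum. Stained with affinity-purified rabbit anti-peptide antibody (1:50) and human anti-C. albicans serum (1:60), then Dylight 549/Cy5 secondaries and YOPRO nuclear stain. Confocal imaging at ×400 and ×250.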"}, "E. coli": {"tested_on": "E. coli", "assay": "Flow cytometric antimicrobial killing assay", "assay_type": "cell-based, E. coli ATCC 25922", "conditions": "90 min, 37°C", "in_short": "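E. coli ATCC 25922 (1.5×10^6 cells) in 1:6 diluted Schaedler broth at 37°C. Peptides dissolved in 0.01% acetic acid and added at 10 μg/ml; solvent served as viability control. After 90 min, DiBAC4(3) added for 10 min, cells spun and resuspended in PBS. Percentage of depolarised cells counted by flow cytometry over 10 000 events. One representative experiment run in triplicate.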"}, "C. albicans [5]": {"tested_on": "C. albicans", "assay": "Radial diffusion test, C. albicans", "assay_type": "cell-based, Candida albicans", "conditions": "different media"}, "Sap2p": {"target": "Sap2p (Candida albicans, UniProt P0CS83)", "sequence (P0CS83 57-398)": "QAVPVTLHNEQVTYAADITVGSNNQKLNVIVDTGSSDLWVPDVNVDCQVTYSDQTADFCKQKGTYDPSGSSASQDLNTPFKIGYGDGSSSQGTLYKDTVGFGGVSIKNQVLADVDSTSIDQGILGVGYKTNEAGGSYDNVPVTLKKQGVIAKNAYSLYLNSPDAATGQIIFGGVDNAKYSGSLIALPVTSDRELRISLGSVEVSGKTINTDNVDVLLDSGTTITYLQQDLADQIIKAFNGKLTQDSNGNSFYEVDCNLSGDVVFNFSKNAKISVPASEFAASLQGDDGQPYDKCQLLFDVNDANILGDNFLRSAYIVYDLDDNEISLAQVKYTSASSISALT", "assay": "Sap inhibition assay, Sap2", "assay_type": "biochemical, C. albicans", "conditions": "as stated in abstract"}, "P. aeruginosa PAO": {"tested_on": "P. aeruginosa PAO", "assay": "Broth microdilution, P. aeruginosa PAO", "assay_type": "cell-based", "conditions": "data not shown"}, "TR146 epithelial cells": {"tested_on": "TR146 epithelial cells", "assay": "LDH release by uninfected epithelial cells", "assay_type": "cell-based, human", "in_short": "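TR146 buccal cells grown in DMEM with 10% FCS at 37°C, 5% CO2. Tests run in antibiotic-free medium with 5, 10, 50, 100 or 125 μg/ml test compound for 12 and 24 h. Damage read as LDH release. Standard LDH samples spiked with 5 and 125 μg/ml test compound checked for assay interference.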"}, "C. albicans [6]": {"tested_on": "C. albicans", "assay": "Flow cytometric antimicrobial killing assay", "assay_type": "cell-based, Candida albicans", "conditions": "for depolarized fungal cells in a population: 1:6 diluted Schaedler broth, DiBAC4(3), flow cytometry, means of one representative experiment in triplicate; for antifungal activity compared between hGAPDH (2-32), LL-37 and hBD-3: 10 μg/ml each", "in_short": "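Candida albicans (strains 143, 277, 526 and SC5314; 1.5×10^6 cells) incubated at 37°C in 1:6-diluted Schaedler broth with test peptide or reference antimicrobial peptides at 10 μg/ml, dissolved in 0.01% acetic acid. Solvent-only controls. After 90 min, DiBAC4(3) membrane-potential dye added for 10 min; cells pelleted and resuspended in PBS. Percentage of depolarized cells counted by flow cytometry, 10,000 events per sample.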"}, "C. albicans [7]": {"tested_on": "C. albicans", "assay": "Broth microdilution, C. albicans", "assay_type": "cell-based, Candida albicans", "conditions": "data not shown"}, "Sap1p": {"target": "Sap1p (Candida albicans, UniProt P0CY27)", "sequence (P0CY27 51-391)": "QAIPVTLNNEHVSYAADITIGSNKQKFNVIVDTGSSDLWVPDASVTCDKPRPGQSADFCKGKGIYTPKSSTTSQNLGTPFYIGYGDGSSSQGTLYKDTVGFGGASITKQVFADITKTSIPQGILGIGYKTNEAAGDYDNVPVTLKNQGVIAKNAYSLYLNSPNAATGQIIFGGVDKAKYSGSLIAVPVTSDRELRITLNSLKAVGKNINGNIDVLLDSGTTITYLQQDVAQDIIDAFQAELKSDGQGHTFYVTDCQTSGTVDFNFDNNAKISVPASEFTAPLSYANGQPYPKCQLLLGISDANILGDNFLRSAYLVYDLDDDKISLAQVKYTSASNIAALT", "conditions": "as stated in abstract"}, "E. coli BL21": {"tested_on": "E. coli BL21", "assay": "Broth microdilution, E. coli BL21", "assay_type": "cell-based", "conditions": "data not shown"}, "[8]": {"tested_on": "TLR4 mRNA expression of epithelial cells", "assay": "Epithelial TLR4 mRNA expression", "assay_type": "cell-based, human", "conditions": "5 μg/ml, 12 h, n = 6", "in_short": "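Epithelial cells infected or not with C. albicans SC5314, with or without 5 μg/ml test compound, for 12 h. Total RNA extracted; cDNA made from 1 μg RNA with SuperScript III. qPCR run in duplicate using mean Ct, normalised to a housekeeping gene. Data are means±SD of duplicate assays from three experiments; 2-tailed paired t test, n = 6.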"}, "[9]": {"tested_on": "RHE (TR146) infected with C. albicans SC5314", "assay": "Histology of reconstituted human oral epithelium", "assay_type": "cell-based", "conditions": "125 μg/ml, 18 h after infection with C. albicans SC5314", "in_short": "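Multilayer oral RHE infected with 2×10^6 C. albicans SC5314 in 3 g/l TSB/10 mM sodium phosphate, pH 7.2. Test compound at 5–125 μg/ml or none, for 12 and 18 h at 37 °C in 5% CO2 with 100% humidity. Light microscopy scored on 50 sections from five sites per epithelium.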"}, "GAPDH": {"tested_on": "GAPDH", "conditions": "ref Mookherjee et al., 2009; cited from earlier work"}, "Sap2": {"tested_on": "Sap2", "conditions": "ref Wu et al., 1999, cited from earlier work"}, "C. albicans [10]": {"tested_on": "C. albicans", "conditions": "ref Wu et al., 1999, cited from earlier work"}, "[11]": {"conditions": "epithelial cells infected with C. albicans SC5314"}}, "note": "Entries after “also recorded” stand apart in the source; their conditions may differ."}
{"molecule": "CC(C)(C)NC(=O)[C@@H]1CN(Cc2cccnc2)CCN1C[C@@H](O)C[C@@H](Cc1ccccc1)C(=O)N[C@H]1c2ccccc2C[C@H]1O", "note": "[indinavir]", "values": [{"measurement": "inhibition of Sap activity", "setting": "Sap", "value": "inhibit Sap activity"}]}
{"molecule": "CC(C)(C)NC(=O)[C@@H]1C[C@@H]2CCCC[C@@H]2CN1C[C@@H](O)[C@H](Cc1ccccc1)NC(=O)[C@H](CC(N)=O)NC(=O)c1ccc2ccccc2n1", "note": "[saquinavir]", "values": [{"measurement": "inhibition of Sap activity", "setting": "Sap", "value": "inhibit Sap activity"}]}
{"molecule": "GKVKVGVNGFGRIGRLVTRAAFNSGKVDIVA [hGAPDH (2-32)]", "values": [{"measurement": "growth inhibition (MIC 100%)", "setting": "[1]", "value": "micromolar concentrations"}, {"measurement": "ultrastructural changes of C. albicans morphology", "setting": "C. albicans SC5314", "value": "distinct changes of the cell wall, plasma membrane and the cytoplasm; also recorded: enlargement of the fungal cytoplasmic vacuoles, disorganization of the internal organelles and the appearance of yeasts with an empty cytoplasm resembling necrotic ghost cells"}, {"measurement": "GM-CSF secretion", "setting": "[2]", "value": "increased secretion"}, {"measurement": "protoplasts with peripheral annexin V-FITC fluorescence (apoptosis)", "setting": "C. albicans [3]; 5 μg/ml, 1 h, 37°, 300 fungal cells", "value": 31, "unit": "%"}, {"measurement": "cellular changes after longer treatment or higher doses", "setting": "C. albicans [3]; treated for longer time with 5 μg/ml or at higher doses", "value": "cellular changes characteristic of necrosis"}, {"measurement": "IL-8 secretion", "setting": "[4]; [11]", "value": "even increased"}, {"measurement": "IL-8 secretion", "setting": "[4]; uninfected epithelial cells", "value": "increased secretion"}, {"measurement": "affinity to C. albicans cells", "setting": "C. albicans cells", "value": "strong affinity"}, {"measurement": "internalization by fungal cells", "setting": "C. albicans cells", "value": "internalization by the fungal cells"}, {"measurement": "antibacterial activity compared with LL-37 and hBD-3", "setting": "E. coli; 10 μg/ml each", "value": "less active against E. coli"}, {"measurement": "antibacterial activity", "setting": "E. coli; 10 μg/ml, 1:6 diluted Schaedler broth", "value": "potent antibacterial activity"}, {"measurement": "antifungal activity", "setting": "C. albicans [5]", "value": "antifungal activity was also demonstrated"}, {"measurement": "ED50, inhibition of Sap activity", "setting": "Sap2p", "value": 200, "unit": "µg/mL"}, {"measurement": "growth inhibition (MIC 100%)", "setting": "P. aeruginosa PAO", "value": "micromolar concentrations"}, {"measurement": "toxic mucosal effects", "setting": "TR146 epithelial cells; low concentrations", "value": "without any toxic mucosal effects"}, {"measurement": "toxicity on mammalian cells", "setting": "TR146 epithelial cells; uninfected epithelial cells, LDH release", "value": "low toxicity"}, {"measurement": "dose dependence of antifungal effect", "setting": "C. albicans [6]; C. albicans SC5314, 5, 10, 50, 100 and 125 μg/ml, 90 min", "value": "dose dependent"}, {"measurement": "effectiveness in killing assay", "setting": "C. albicans [6]; C. albicans, 5 μg/ml", "value": "not very effective"}, {"measurement": "depolarized fungal cells in a population", "setting": "C. albicans [6]; C. albicans, 10 µg/ml (3.1 µM), 90 min, 37°C", "value": 45, "unit": "%"}, {"measurement": "antifungal activity compared between hGAPDH (2-32), LL-37 and hBD-3", "setting": "C. albicans [6]; C. albicans, 90 min, 37°C", "value": "not significantly different"}, {"measurement": "depolarized fungal cells in a population", "setting": "C. albicans [6]; C. albicans, 100 µg/ml, 90 min, 37°C", "value": 90, "unit": "%"}, {"measurement": "depolarizing of the fungi in a population", "setting": "C. albicans [6]; two of the four tested C. albicans strains, 10 μg/ml, 90 min, 37°C", "value": "approximately 50%"}, {"measurement": "sensitivity of C. albicans strains", "setting": "C. albicans [6]; two other of the four tested C. albicans strains, 10 μg/ml, 90 min, 37°C", "value": "slightly lower sensitivity"}, {"measurement": "growth inhibition (MIC 100%)", "setting": "C. albicans [7]", "value": "micromolar concentrations"}, {"measurement": "ED50, inhibition of Sap activity", "setting": "Sap1p", "value": 160, "unit": "µg/mL"}, {"measurement": "growth inhibition (MIC 100%)", "setting": "E. coli BL21", "value": "micromolar concentrations"}, {"measurement": "TLR4 expression", "setting": "[8]; [11]", "value": "increased"}, {"measurement": "TLR4 mRNA expression", "setting": "[8]; uninfected epithelial cells, vs PBS treated controls", "value": "increased"}, {"measurement": "morphological alterations of infected RHE", "setting": "[9]", "value": "far less marked morphological alterations"}, {"measurement": "number of yeast cells on the mucosal surface", "setting": "[9]", "value": "decreased"}, {"measurement": "spongiosis and invasion of keratinocytes by yeast cells", "setting": "[9]", "value": "inhibited"}, {"measurement": "edema in infected RHE", "setting": "[9]; uppermost keratinocyte layers", "value": "mild edema"}]}
{"molecule": "LL-37: antimicrobial peptide LL-37 (Innovagen, Lund, Sweden); human cathelicidin (LLGDFFRKSKEKIGKEFKRIVQRIKDFLRNLVPRTES; Antibacterial peptide LL-37; UniProt P49913 134-170, looked up)", "values": [{"measurement": "GAPDH as mononuclear cell receptor", "setting": "GAPDH", "value": "GAPDH is relevant for the functioning"}]}
{"molecule": "hBD-3: antimicrobial peptide hBD-3 (Peptide Institute, Osaka, Japan) (GIINTLQKYYCRVRGGRCAVLSCLPKEEQIGKCSTRGRKCCRRKK; UniProt P81534 23-67, looked up) [reference compound]", "values": [{"measurement": "antifungal activity compared between hGAPDH (2-32), LL-37 and hBD-3", "setting": "C. albicans [6]; C. albicans, 90 min, 37°C", "value": "not significantly different"}]}
{"molecule": "lysozyme: antimicrobial protein ubiquitous in human mucosal secretions such as saliva", "values": [{"measurement": "production of Sap", "setting": "Sap2; lower concentrations", "value": "decreasing the production"}, {"measurement": "secretion of the isoenzyme Sap2", "setting": "Sap2", "value": "decreased"}, {"measurement": "killing of C. albicans", "setting": "C. albicans [10]; higher concentrations", "value": "killing the organism"}, {"measurement": "growth of C. albicans", "setting": "C. albicans [10]", "value": "inhibited the growth"}]}
